# According to article PMC5089614 (British Journal of Clinical Pharmacology, 2016):
# Read-outs that look alike come from different tables or passages of the source.
# What was measured:
# [1] = Single-dose plasma pharmacokinetics of oral ixazomib by hepatic function group; type: in vivo, human; settings: for AUC(0-t) / Tmax: human, plasma; for AUC(0-t): oral; for Tmax: po; for Dose-normalized AUC 0–last (total) / Unbound AUC 0-last / Unbound dose-normalized AUC 0–last / C max (total) / Dose-normalized C max (total) / Unbound C max / Unbound dose-normalized C max: geometric mean (%CV)
# In short: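 Solid tumour patients took a single oral dose on day 1. Moderate impairment was total bilirubin >1.5–3 × ULN and severe >3 × ULN. Plasma was sampled predose and 0.5–336 h post-dose and assayed by validated reverse-phase LC/MS/MS. Parameters were noncompartmental. Dose-normalized values were log-transformed, with ratios and 90% CI versus normal from a mixed-effects ANOVA, group fixed.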
# [2] = system: plasma proteins; type: in vitro ADME, human
# In short: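 Each patient's predose plasma was spiked with test compound at 70 or 280 ng ml−1 and run in triplicate by rapid equilibrium dialysis. Dialysis was 3 h at 37 °C against isotonic sodium phosphate buffer (120 mM, pH 7.5) across an 8000-Da cut-off membrane. Donor plasma and receiver buffer were each mixed 50:50 with the opposite matrix and quantified by LC/MS/MS.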
# [3] = cited from earlier work
# [4] = moderate impairment vs. normal function
# [5] = moderate impairment, 2.3 mg, n = 10
# [6] = moderate impairment, 2.3 mg, n = 13
# [7] = moderate/severe hepatic impairment combined
# [8] = moderate/severe impairment combined vs. normal function
# [9] = severe impairment vs. normal function
# [10] = severe impairment, 1.5 mg, n = 11
# [11] = severe impairment, 1.5 mg, n = 18
smiles,measurement,setting,value
CC(C)C[C@H](NC(=O)CNC(=O)c1cc(Cl)ccc1Cl)B(O)O [ixazomib],AUC(0-t),[1]; 1.5 mg,489 ng·h/mL
same,AUC(0-t),[1]; 2.3 mg,846 ng·h/mL
same,AUC(0-t),[1]; 4 mg,1160 ng·h/mL
same,Tmax,[1],0.95 to 1.5 h
same,Tmax,[1]; 1.5 mg,1.21 h
same,Tmax,[1]; 2.3 mg,1.5 h
same,Tmax,[1]; 4 mg,0.95 h
same,"unbound dose-normalized C max, percent higher than normal hepatic function",[1]; moderate hepatic impairment,27%
same,"Geometric least squares mean ratio (90% CI), total dose-normalized AUC 0–last",[1]; [4],"1.27 (0.77, 2.11)"
same,"Geometric least squares mean ratio (90% CI), total dose-normalized C max",[1]; [4],"1.21 (0.74, 2.00)"
same,"Geometric least squares mean ratio (90% CI), unbound dose-normalized AUC 0–last",[1]; [4],"1.32 (0.70, 2.50)"
same,"Geometric least squares mean ratio (90% CI), unbound dose-normalized C max",[1]; [4],"1.27 (0.74, 2.18)"
same,Dose-normalized AUC 0–last (total),[1]; [5],368 (49) h·ng ml^−1 mg^−1
same,Unbound AUC 0-last,[1]; [5],7.33 (61) h·ng ml^−1
same,Unbound dose-normalized AUC 0–last,[1]; [5],3.19 (61) h·ng ml^−1 mg^−1
same,C max (total),[1]; [6],42.5 (63) ng ml^−1
same,Dose-normalized C max (total),[1]; [6],18.5 (63) ng ml^−1 mg^−1
same,Unbound C max,[1]; [6],0.372 (80) ng ml^−1
same,Unbound dose-normalized C max,[1]; [6],0.162 (80) ng ml^−1 mg^−1
same,"total dose-normalized C max, percent higher than normal hepatic function",[1]; [7],17%
same,"unbound dose-normalized C max, percent higher than normal hepatic function",[1]; [7],24%
same,"Geometric least squares mean ratio (90% CI), total dose-normalized AUC 0–last",[1]; [8],"1.20 (0.79, 1.82)"
same,"Geometric least squares mean ratio (90% CI), total dose-normalized C max",[1]; [8],"1.17 (0.77, 1.78)"
same,"Geometric least squares mean ratio (90% CI), unbound dose-normalized AUC 0–last",[1]; [8],"1.27 (0.75, 2.16)"
same,"Geometric least squares mean ratio (90% CI), unbound dose-normalized C max",[1]; [8],"1.24 (0.79, 1.95)"
same,C max (total),"[1]; normal function, 4 mg, n = 12",61.0 (54) ng ml^−1
same,Dose-normalized AUC 0–last (total),"[1]; normal function, 4 mg, n = 12",289 (41) h·ng ml^−1 mg^−1
same,Dose-normalized C max (total),"[1]; normal function, 4 mg, n = 12",15.3 (54) ng ml^−1 mg^−1
same,Unbound AUC 0-last,"[1]; normal function, 4 mg, n = 12",9.65 (50) h·ng ml^−1
same,Unbound C max,"[1]; normal function, 4 mg, n = 12",0.509 (47) ng ml^−1
same,Unbound dose-normalized AUC 0–last,"[1]; normal function, 4 mg, n = 12",2.41 (50) h·ng ml^−1 mg^−1
same,Unbound dose-normalized C max,"[1]; normal function, 4 mg, n = 12",0.127 (47) ng ml^−1 mg^−1
same,"unbound dose-normalized AUC0–last, percent higher than normal hepatic function",[1]; severe hepatic impairment,23%
same,"unbound dose-normalized C max, percent higher than normal hepatic function",[1]; severe hepatic impairment,21%
same,"Geometric least squares mean ratio (90% CI), total dose-normalized AUC 0–last",[1]; [9],"1.13 (0.69, 1.84)"
same,"Geometric least squares mean ratio (90% CI), total dose-normalized C max",[1]; [9],"1.14 (0.72, 1.82)"
same,"Geometric least squares mean ratio (90% CI), unbound dose-normalized AUC 0–last",[1]; [9],"1.23 (0.66, 2.29)"
same,"Geometric least squares mean ratio (90% CI), unbound dose-normalized C max",[1]; [9],"1.21 (0.74, 2.01)"
same,Unbound AUC 0-last,[1]; [10],4.44 (63) h·ng ml^−1
same,Unbound dose-normalized AUC 0–last,[1]; [10],2.96 (63) h·ng ml^−1 mg^−1
same,C max (total),[1]; [11],26.1 (70) ng ml^−1
same,Dose-normalized C max (total),[1]; [11],17.4 (70) ng ml^−1 mg^−1
same,Unbound C max,[1]; [11],0.232 (84) ng ml^−1
same,Unbound dose-normalized C max,[1]; [11],0.154 (84) ng ml^−1 mg^−1
same,bound fraction (mean ± SD),[2]; moderate hepatic impairment group,99.1 ± 0.37%
same,bound fraction (mean ± SD),[2]; normal hepatic function group,99.2 ± 0.34%
same,bound fraction (mean ± SD),[2]; severe hepatic impairment group,99.0 ± 0.45%
same,half-life,[3]; after oral dosing,96 to 220 h
same,renal clearance,[3],0 to 0.51 L/h
same,median time to reach peak concentration (T max),[3]; clinical studies,0.5 to 2.0 h
same,effect of mild hepatic impairment on PK,"[3]; population PK analysis, cancer patients, NCI ODWG criteria",no clinically relevant PK changes
same,effect of mild and moderate renal impairment on PK,"[3]; population PK analysis, creatinine clearance ≥30 ml min^−1",did not alter ixazomib PK
